Reference: PubChem BioAssay
Activity calls are given as the source filed them.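 How the source made its calls, unless noted: active means Her2 level under about 52% in both replicate screens, with viability over 70% of control (limit read from the data); inconclusive means Her2 under the limit in one screen only, or viability under 70%; inactive means Her2 level above the set limit.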

What was measured:
[1] = reducers of endogenous Her2 protein level, primary screen, SKBR3 breast tumor cells, AlphaScreen, ATP viability (AID 461); conditions: 18-24 h, measured here: SKBR3 viability, ATP luminescence, at 10 µM;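 on Her2 level: lower value means less Her2 protein in the cells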;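 on viability: percent of carrier control wells set as 100% viability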
[2] = target: Receptor tyrosine-protein kinase erbB-2 (Homo sapiens) (UniProt P04626); experiment: as above; conditions: 18-24 h, at 10 µM, stronger effect = lower value
[3] = SK-BR-3 cell growth inhibitors, pilot screen, 24 h, human (AID 572;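 active means viability at or below 10% of carrier control in both of two separate runs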;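 further: compound exposure lasted between 18 and 24 h rather than exactly 24 h; 100% = carrier-treated control wells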); conditions: SK-BR-3 viability, CellTiter-Glo luminescence, at 10 µM, stronger effect = lower value
[4] = HUVEC growth inhibition – cell-based, human, primary screen (AID 575;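 active means viability at or below 30% in both replicate assays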;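 further: 100% = median of untreated cell wells with 0.1% DMSO on each plate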); conditions: HUVEC proliferation, CellTiter-Glo luminescence, 72 h; at 10 µM; stronger effect = lower value
Summary of the method: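 Timing: 72 h treatment at 37 °C; material: HUVEC primary cells; technique: CellTiter-Glo luminescence measuring cellular ATP; controls: vehicle and MePR control wells; measure: percent of median DMSO-control luminescence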

[5] = growth inhibitors of H69AR lung tumor, primary screen, human, duplicate replicates (AID 580;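 active means viability at or under a set limit in both replicates, limit being median viability minus 3 SD, cut at about 48% in these data, passing the limit was not always enough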;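 further: 100% = mean luminescence of untreated wells and 0% = no signal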); conditions: H69AR lung tumor cells viability, ATP luminescence, 72 h; at 10 µM; stronger effect = lower value
[6] = reversal of MRP1-mediated doxorubicin resistance, pilot screen, H69AR cells, doxorubicin co-treatment (AID 601;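 active means viability loss from added drug above about 55%, and viability with drug at most 40%, in both replicates, limit read from the data, passing the limit was not always enough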); conditions: CellTiter-Glo, 72 h, at 10 µM; for differential viability (reversal): stronger effect = higher value
[7] = 384-well plate pilot, post-Golgi transport modulator project, inhibition of yeast transport mutant growth (AID 636; in the data active means inhibition above about 31%); conditions: absorbance 615 nm, about 18 h, stronger effect = higher value
[8] = growth suppression of yeast trafficking mutant, preliminary HTS, modulators of trafficking downstream of Golgi apparatus project, 1536-format plate, OD 615 nm (AID 637; in the data active means inhibition above about 30%); conditions: yeast transport mutant growth, absorbance 615 nm, 18 h; stronger effect = higher value
[9] = H69AR cells + 2 uM doxorubicin, measured here: viability with 2 uM doxorubicin, stronger effect = lower value
[10] = H69AR cells, compound alone cytotoxicity

Chain of Receptor tyrosine-protein kinase erbB-2 (Homo sapiens) (P04626 whole entry, looked up): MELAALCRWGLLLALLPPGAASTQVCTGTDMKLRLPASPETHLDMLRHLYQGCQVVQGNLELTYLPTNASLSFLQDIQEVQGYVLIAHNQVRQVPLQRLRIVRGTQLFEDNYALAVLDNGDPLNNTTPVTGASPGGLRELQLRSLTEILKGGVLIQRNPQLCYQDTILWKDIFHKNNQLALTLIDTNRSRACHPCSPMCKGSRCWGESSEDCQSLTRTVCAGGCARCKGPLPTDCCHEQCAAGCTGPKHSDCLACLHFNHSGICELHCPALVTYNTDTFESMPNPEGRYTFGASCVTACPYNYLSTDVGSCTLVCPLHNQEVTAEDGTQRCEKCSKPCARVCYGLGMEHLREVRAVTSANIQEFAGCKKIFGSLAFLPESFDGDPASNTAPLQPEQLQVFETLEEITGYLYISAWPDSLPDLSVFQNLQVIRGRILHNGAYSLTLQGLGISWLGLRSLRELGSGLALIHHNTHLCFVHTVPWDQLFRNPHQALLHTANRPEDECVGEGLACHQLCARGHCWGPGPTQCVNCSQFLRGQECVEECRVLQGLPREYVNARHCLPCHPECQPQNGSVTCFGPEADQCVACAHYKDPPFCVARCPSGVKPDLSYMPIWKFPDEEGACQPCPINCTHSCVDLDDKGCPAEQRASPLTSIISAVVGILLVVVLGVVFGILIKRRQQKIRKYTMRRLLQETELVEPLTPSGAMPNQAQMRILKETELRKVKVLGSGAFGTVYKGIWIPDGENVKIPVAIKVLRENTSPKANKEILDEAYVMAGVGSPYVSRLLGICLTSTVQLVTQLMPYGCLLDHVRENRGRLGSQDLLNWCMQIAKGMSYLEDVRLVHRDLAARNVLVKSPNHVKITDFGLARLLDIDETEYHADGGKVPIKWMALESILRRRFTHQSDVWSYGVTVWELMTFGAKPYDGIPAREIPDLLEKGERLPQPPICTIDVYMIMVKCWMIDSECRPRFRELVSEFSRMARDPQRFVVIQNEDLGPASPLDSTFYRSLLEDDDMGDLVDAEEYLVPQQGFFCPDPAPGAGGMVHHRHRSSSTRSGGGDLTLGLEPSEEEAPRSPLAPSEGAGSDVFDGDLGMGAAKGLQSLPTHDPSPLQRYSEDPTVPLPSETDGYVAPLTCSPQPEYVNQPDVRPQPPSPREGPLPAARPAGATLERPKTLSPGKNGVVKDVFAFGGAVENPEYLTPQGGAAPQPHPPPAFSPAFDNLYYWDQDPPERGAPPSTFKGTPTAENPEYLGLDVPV

Row | Structure (SMILES) | viability [1] | Her2 level [2] | viability [3] | viability [4] | viability [5] | differential viability (reversal) ([6]; H69AR cells + 2 uM doxorubicin) | viability [6, 9] | viability [6, 10] | inhibition [7] | inhibition [8]
1 | COc1ccc(S(=O)(=O)Nc2ccc(S(=O)(=O)N3CCCCC3)cc2)cc1OC | 92% | 100% (inactive) | 92% (inactive) | 95.8% (inactive) | 91.3% (inactive) | -3.68% (inactive) | 94.9% | 91.3% | 0.13% (inactive) | -2% (inactive)
2 | COc1ccc(-n2c(SCCC(=O)O)nnc2-c2ccncc2)cc1 | 96% | 96% (inactive) | 96% (inactive) | 97% (inactive) | 96.7% (inactive) | 0.675% (inactive) | 96.1% | 96.7% | -3.42% (inactive) | 0.32% (inactive)
3 | CC(C)Cn1c(CN(Cc2ccccc2)Cc2ccccc2)nc2c1c(=O)n(C)c(=O)n2C | 85.5% | 86.5% (inactive) | 85.5% (inactive) | 54.8% (inactive) | 90.1% (inactive) | 1.2% (inactive) | 88.9% | 90.1% | -1.47% (inactive) | 3.93% (inactive)
4 | COc1ccccc1NC(=O)c1ccc(NC(=O)CSc2nnnn2C)cc1 | 92% | 96% (inactive) | 92% (inactive) | 84% (inactive) | 13.1% (active) | -25.5% (inactive) | 38.7% | 13.1% | -6% (inactive) | -2.13% (inactive)
5 | Cc1cc2c(=O)n(CC(=O)N3CCN(c4ccccc4)CC3)cnc2s1 | 92% | 78% (inactive) | 92% (inactive) | 100% (inactive) | 96.5% (inactive) | 8.25% (inactive) | 88.2% | 96.5% | -2.11% (inactive) | 0.18% (inactive)
6 | Cc1ccc(CNC(=O)COC(=O)c2c(C)noc2C)cc1 | 99% | 121% (inactive) | 99% (inactive) | 97.4% (inactive) | 92.8% (inactive) | 7.25% (inactive) | 85.6% | 92.8% | -4.03% (inactive) | -14.2% (inactive)
7 | O=C(CN(Cc1ccc2c(c1)OCO2)C(=O)CNS(=O)(=O)c1ccccc1)NCc1ccco1 | 97% | 86.5% (inactive) | 97% (inactive) | 107% (inactive) | 99.4% (inactive) | 2.35% (inactive) | 97% | 99.4% | 0.41% (inactive) | -1.31% (inactive)
8 | O=C(NCc1cccnc1)c1ccccc1Br | 110% | 98.5% (inactive) | 110% (inactive) | 115% (inactive) | 95.1% (inactive) | 0.945% (inactive) | 94.2% | 95.1% | -5.87% (inactive) | -2.42% (inactive)
9 | COc1cccc(C(=O)NCc2nnc(SCC(=O)Nc3nccs3)n2-c2ccccc2)c1 | 101% | 108% (inactive) | 101% (inactive) | 92.9% (inactive) | 97.9% (inactive) | -3.27% (inactive) | 101% | 97.9% | -2.18% (inactive) | 1.17% (inactive)
10 | CCOc1ccc(N(CC)C(=O)COc2cc(=O)n(C)c3ccccc23)cc1 | 84.5% | 86% (inactive) | 84.5% (inactive) | 93.6% (inactive) | 86.1% (inactive) | -2.48% (inactive) | 88.6% | 86.1% | -3.07% (inactive) | 0.98% (inactive)
11 | O=C(NCc1ccco1)c1cnn2c(C(F)(F)F)cc(-c3ccco3)nc12 | 86.5% | 74.5% (inactive) | 86.5% (inactive) | 92.9% (inactive) | 71.8% (inactive) | 0.17% (inactive) | 71.7% | 71.8% | -7.26% (inactive) | 1.9% (inactive)
12 | COc1ccc(Cc2nc(-c3ccc(NC(=O)c4cccnc4)cc3)no2)cc1 | 109% | 84.5% (inactive) | 109% (inactive) | 123% (inactive) | 17.7% (active) | -0.01% (inactive) | 17.7% | 17.7% | -7.7% (inactive) | 7.94% (inactive)
13 | CCCc1nn(CCc2ccccn2)c(N)c1CC | 114% | 91% (inactive) | 114% (inactive) | 89.4% (inactive) | 96.5% (inactive) | 3.08% (inactive) | 93.5% | 96.5% | -6% (inactive) | 0.66% (inactive)
14 | O=C(COc1ccc(F)cc1Br)N1CCc2ccccc21 | 97.5% | 100% (inactive) | 97.5% (inactive) | 77.3% (inactive) | 75.3% (inactive) | -6% (inactive) | 81.3% | 75.3% | -1.43% (inactive) | -0.33% (inactive)
15 | Cc1ccc(OCC(O)Cn2c(=N)n(CCN3CCCCC3)c3ccccc32)cc1 (stereo not given) | 79% | 63% (inactive) | 79% (inactive) | 2.43% (active) | 18.6% (active) | -3.16% (inactive) | 21.7% | 18.6% | -4% (inactive) | -0.33% (inactive)
16 | Cc1cc(C)n(-c2cc(N3CCOCC3)nc(-c3ccccc3)n2)n1 | 85% | 104% (inactive) | 85% (inactive) | 75.7% (inactive) | 73.6% (inactive) | -7.4% (inactive) | 81% | 73.6% | -5.79% (inactive) | 4.17% (inactive)

Row | Structure (SMILES) | viability [1] | Her2 level [2] | viability [3] | viability [4] | viability [5] | differential viability (reversal) ([6]; H69AR cells + 2 uM doxorubicin) | viability [6, 9] | viability [6, 10] | inhibition [7] | inhibition [8]
17 | COc1ccc(Nc2nc(OC)nc(N3CCN(c4ccc(OC)cc4)CC3)n2)cc1 | 123% | 98% (inactive) | 123% (inactive) | 66.7% (inactive) | 71.3% (inactive) | -5.71% (inactive) | 77% | 71.3% | -6.27% (inactive) | -3.06% (inactive)
18 | Cc1ccc(-c2c3c(=O)n(C)c(=O)n(C)c3cn2CCCN2CCOCC2)cc1 | 144% | 102% (inactive) | 144% (inactive) | 103% (inactive) | 77.8% (inactive) | -4.19% (inactive) | 82% | 77.8% | -7.5% (inactive) | -0.95% (inactive)
19 | Cc1cc(C)nc(N2CCCC(C(=O)Nc3ccc4c(c3)OCO4)C2)n1 (stereo not given) | 93% | 104% (inactive) | 93% (inactive) | 96.9% (inactive) | 98.5% (inactive) | 8.88% (inactive) | 89.6% | 98.5% | -5.54% (inactive) | -12.3% (inactive)
20 | Cc1nc2ccccn2c1/C(O)=C1\C(=O)C(=O)N(CCN2CCOCC2)C1c1cccs1 (stereo not given) | 94.5% | 90.5% (inactive) | 94.5% (inactive) | 108% (inactive) | 98.7% (inactive) | 4.16% (inactive) | 94.6% | 98.7% | -8.78% (inactive) | 0.67% (inactive)
21 | CC1=CC=CC2=NC(=O)CC(C)(C(=O)N(CC(=O)NC(C)C)C3CCCC3)N12 (stereo not given) | 101% | 100% (inactive) | 101% (inactive) | 96.5% (inactive) | 94% (inactive) | -6.48% (inactive) | 100% | 94% | -4% (inactive) | 0.16% (inactive)
22 | CNS(=O)(=O)c1cccc(C(=O)OCC(=O)c2cc(C)n(-c3ccc4c(c3)OCO4)c2C)c1 | 85.5% | 92% (inactive) | 85.5% (inactive) | 65.6% (inactive) | 88.4% (inactive) | 2.79% (inactive) | 85.6% | 88.4% | -4.42% (inactive) | 2% (inactive)
23 | O=C(CN1C(=O)CCSc2ccccc21)Nc1ccc(F)cc1 | 94% | 112% (inactive) | 94% (inactive) | 97.6% (inactive) | 98.5% (inactive) | 1.06% (inactive) | 97.5% | 98.5% | 3.29% (inactive) | 0.16% (inactive)
24 | Cc1ccc2c(c1)NC(=O)C(CC(=O)NCCN(CC(C)C)CC(C)C)O2 (stereo not given) | 88% | 93% (inactive) | 88% (inactive) | 87.3% (inactive) | 91.6% (inactive) | 5.71% (inactive) | 85.8% | 91.6% | 2.13% (inactive) | -3.28% (inactive)
25 | CC(C(=O)N1CCc2ccccc21)N1CCc2ccccc2C1 (stereo not given) | 82% | 79% (inactive) | 82% (inactive) | 93.7% (inactive) | 91.6% (inactive) | -10.2% (inactive) | 102% | 91.6% | -0.53% (inactive) | -3.11% (inactive)
26 | O=C(Nc1cccnc1N1CCOCC1)c1ccco1 | 110% | 86% (inactive) | 110% (inactive) | 115% (inactive) | 92% (inactive) | 7.89% (inactive) | 84.2% | 92% | -7.3% (inactive) | -4.67% (inactive)
27 | CCCN(CCC)C(=O)C1CCN(c2cc(C)nc3c(-c4ccc(OC)c(OC)c4)c(C)nn23)CC1 | 81.5% | 88% (inactive) | 81.5% (inactive) | 58.1% (inactive) | 69.1% (inactive) | 44% (inactive) | 25% | 69.1% | -0.13% (inactive) | -5.08% (inactive)
28 | O=C(Nc1ccccc1N1CCN(c2ccc(F)cc2)CC1)c1ccccc1 | 95% | 96% (inactive) | 95% (inactive) | 78.5% (inactive) | 93.8% (inactive) | 9.15% (inactive) | 84.6% | 93.8% | -5.87% (inactive) | 4.13% (inactive)
29 | CCOC(=O)C1=C(C)Nc2ncnn2C1c1ccccc1F (stereo not given) | 94% | 110% (inactive) | 94% (inactive) | 116% (inactive) | 95.6% (inactive) | -5% (inactive) | 101% | 95.6% | -0.92% (inactive) | -1.29% (inactive)
30 | CN(C(=O)c1ccccc1Cl)c1ccccc1 | 93.5% | 83.5% (inactive) | 93.5% (inactive) | 92.8% (inactive) | 106% (inactive) | 23.6% (inactive) | 82% | 106% | -8.63% (inactive) | 0.95% (inactive)
31 | Cc1cc(-c2ccccc2)c2nncn2n1 | 106% | 96% (inactive) | 106% (inactive) | 116% (inactive) | 89.9% (inactive) | 5.82% (inactive) | 84.1% | 89.9% | -8.27% (inactive) | 2.42% (inactive)
